Assay results published in ChEMBL document CHEMBL4619805, “Structural Analysis of VDR Complex with ZK168281 Antagonist” (J Med Chem, 2020).
Active and inactive are the calls of the source. The calls are words filed in the database; no cut-off is given here.

Key:
[1] = target: T1, Vitamin D3 receptor A (Danio rerio) (UniProt Q9PTN2); assay: Binding affinity to zebrafish VDR LBD assessed as stabilization of structural elements forming LBP at 10 fold excess compound concentration by HDX-MS analysis
T1 sequence (whole entry): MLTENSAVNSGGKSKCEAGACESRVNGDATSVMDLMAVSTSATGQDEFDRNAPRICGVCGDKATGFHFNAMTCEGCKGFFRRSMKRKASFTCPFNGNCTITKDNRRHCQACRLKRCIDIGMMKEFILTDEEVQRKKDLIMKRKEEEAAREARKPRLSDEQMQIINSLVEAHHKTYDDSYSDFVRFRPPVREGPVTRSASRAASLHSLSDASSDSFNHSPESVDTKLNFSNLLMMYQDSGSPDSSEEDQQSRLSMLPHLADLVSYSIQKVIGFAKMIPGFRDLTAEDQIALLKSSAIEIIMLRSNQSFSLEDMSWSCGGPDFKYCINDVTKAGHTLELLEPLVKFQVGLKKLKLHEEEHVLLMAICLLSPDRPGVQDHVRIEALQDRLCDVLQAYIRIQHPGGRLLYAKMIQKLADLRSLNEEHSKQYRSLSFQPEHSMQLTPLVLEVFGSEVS
How it was run: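 zVDR LBD (10 µM) incubated 30 min at room temperature with ten-fold ligand excess, ethanol as control. D₂O exchange for 60, 180, 600 or 1800 s in 50 mM Tris pH 8.0, 50 mM NaCl, 2% glycerol, 1 mM TCEP. Quench with 3 M urea/0.1% TFA, then pepsin column digestion and UPLC-MS. Back-exchange corrected using a fully deuterated sample. Triplicate reactions.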

[2] = target: T1, Vitamin D3 receptor A (Danio rerio); assay: Binding affinity to H12 region of zebrafish VDR LBD assessed as stabilization of structural elements forming LBP at 10 fold excess compound concentration by HDX-MS analysis
How it was run: (§1)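 zVDR LBD (residues 156–453, 10 µM) preincubated 30 min at room temperature with tenfold ligand excess (ethanol control). D2O exchange in 50 mM Tris pH 8.0, 50 mM NaCl, 2% glycerol, 1 mM TCEP for 60–1800 s. Quench with urea/TFA, online pepsin digest, UPLC-MS. Back-exchange corrected against fully deuterated sample; triplicates.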

[3] = target: T1, Vitamin D3 receptor A (Danio rerio); assay: Binding affinity to H10 region (416 to 426 residues) of zebrafish VDR LBD assessed as stabilization of structural elements at 10 fold excess compound concentration in presence of SRC1 NR2 coactivator peptide measured at 3 and 10 mins by HDX-MS analysis
How it was run: (§2)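 Deuterium exchange ran for 60, 180, 600 or 1800 s in D₂O buffer (50 mM Tris pH 8.0, 50 mM NaCl, 2% glycerol, 1 mM TCEP). Quench with urea/TFA, then online pepsin digestion and UPLC-MS. Uptake corrected for back exchange against a fully deuterated control. Triplicates.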

[4] = target: T1, Vitamin D3 receptor A (Danio rerio); assay: Binding affinity to H12 region (440 to 445 residues) of zebrafish VDR LBD assessed as stabilization of structural elements by measuring increase in protection at 10 fold excess compound concentration in presence of SRC1 NR2 coactivator peptide measured at 1 mins by HDX-MS analysis; how it was run: as §2
[5] = target: T1, Vitamin D3 receptor A (Danio rerio); assay: Binding affinity to H2 region of zebrafish VDR LBD assessed as stabilization of structural elements forming LBP at 10 fold excess compound concentration by HDX-MS analysis; how it was run: as §1
[6] = target: T1, Vitamin D3 receptor A (Danio rerio); assay: Binding affinity to H3 region (253 to 267 residues) of zebrafish VDR LBD assessed as stabilization of structural elements by measuring increase in protection at 10 fold excess compound concentration in presence of SRC1 NR2 coactivator peptide measured at 1 mins by HDX-MS analysis
How it was run: (§3)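 Deuterium exchange at pH 8.0 for 60, 180, 600 or 1800 s. Quench, pepsin digestion, UPLC-MS. Per-residue deuteration corrected to a fully deuterated control; triplicates.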

[7] = target: T1, Vitamin D3 receptor A (Danio rerio); assay: Binding affinity to H1 region of zebrafish VDR LBD assessed as stabilization of structural elements forming LBP at 10 fold excess compound concentration by HDX-MS analysis; how it was run: as §1
[8] = target: T1, Vitamin D3 receptor A (Danio rerio); assay: Antagonist activity at full-length zebrafish VDR expressed in rat IEC18 cells co-expressing CYP24A1 promoter region assessed as reduction in 1,25D3-induced receptor activation at 1 to 1000 nM incubated for 24 hrs by luciferase reporter gene assay
[9] = target: T2, Vitamin D3 receptor (Homo sapiens) (UniProt P11473); assay: Antagonist activity at human VDR expressed in HEK293 EBNA cells co-expressing CYP24A1 promoter region assessed as reduction in 1,25D3-induced receptor activation at 0.1 to 1000 nM incubated for 18 hrs by luciferase reporter gene assay; type: cell-based
T2 sequence (whole entry): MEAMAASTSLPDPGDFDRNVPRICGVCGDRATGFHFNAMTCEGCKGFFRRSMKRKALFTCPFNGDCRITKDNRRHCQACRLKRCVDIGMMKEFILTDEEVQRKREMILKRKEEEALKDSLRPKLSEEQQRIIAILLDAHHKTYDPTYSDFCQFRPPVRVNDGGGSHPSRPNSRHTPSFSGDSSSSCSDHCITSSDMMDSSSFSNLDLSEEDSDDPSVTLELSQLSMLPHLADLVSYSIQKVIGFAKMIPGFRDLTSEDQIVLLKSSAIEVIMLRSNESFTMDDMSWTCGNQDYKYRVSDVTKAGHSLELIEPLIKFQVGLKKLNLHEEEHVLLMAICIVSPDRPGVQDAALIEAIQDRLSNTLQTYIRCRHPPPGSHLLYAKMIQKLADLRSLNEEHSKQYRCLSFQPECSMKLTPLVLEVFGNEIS
How it was run: (§4)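 HEK293 EBNA cells, in 5% charcoal-treated FCS for 48 h, co-transfected by jetPEI with full-length hVDR, firefly luciferase under the human CYP24A1 proximal promoter (-414 to -64), and Renilla. 6 h later, 10 nM 1,25D3 ± compound (0.1–1000 nM) added for 18 h. Lysate luciferase normalized to Renilla; triplicate, mean ± SD.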

[10] = target: T1, Vitamin D3 receptor A (Danio rerio); assay: Binding affinity to H12 region of zebrafish VDR LBD assessed as stabilization of structural elements at 10 fold excess compound concentration in presence of SRC1 NR2 coactivator peptide by HDX-MS analysis; how it was run: as §3
[11] = target: T1, Vitamin D3 receptor A (Danio rerio); assay: Binding affinity to H10 to H11 region (416 to 437 residues) of zebrafish VDR LBD assessed as stabilization of structural elements by measuring increase in protection at 10 fold excess compound concentration in presence of SRC1 NR2 coactivator peptide measured at 1 mins by HDX-MS analysis; how it was run: as §3
[12] = target: T1, Vitamin D3 receptor A (Danio rerio); assay: Binding affinity to H5 region (290 to 297 residues) of zebrafish VDR LBD assessed as destabilization of structural elements by measuring deprotection at 10 fold excess compound concentration in presence of SRC1 NR2 coactivator peptide measured at 1 mins by HDX-MS analysis relative to 1,25D3
[13] = target: T1, Vitamin D3 receptor A (Danio rerio); assay: Binding affinity to H3 and H7 region of zebrafish VDR LBD assessed as stabilization of structural elements by measuring increase in protection at 10 fold excess compound concentration in presence of SRC1 NR2 coactivator peptide measured at 1 mins by HDX-MS analysis; how it was run: as §3
[14] = target: T1, Vitamin D3 receptor A (Danio rerio); assay: Binding affinity to H6 to H7 region (322 to 344 residues) of zebrafish VDR LBD assessed as stabilization of structural elements by measuring increase in protection at 10 fold excess compound concentration in presence of SRC1 NR2 coactivator peptide measured at 1 mins by HDX-MS analysis; how it was run: as §3
[15] = target: T2, Vitamin D3 receptor (Homo sapiens); assay: Antagonist activity at human VDR expressed in HEK293 EBNA cells co-expressing CYP24A1 promoter region assessed as reduction in 1,25D3-induced receptor activation at 0.1 to 1000 nM incubated for 18 hrs by luciferase reporter gene assay relative to control; type: cell-based; set-up: scale not given: the % may be the effect or the level left; how it was run: as §4

For `C=C1/C(=C\C=C2/CCC[C@]3(C)[C@@H]([C@H](C)CCCC(C)(C)O)CC[C@@H]23)C[C@@H](O)C[C@@H]1O`, the Activity [1] was “Active”, the Activity [2] was “inactive” and the Activity [3] was “Active”. The Activity [4] was 30 to 40%.

`C=C1/C(=C\C=C2/CCC[C@]3(C)[C@@H]([C@H](C)/C=C/[C@@H](O)C4(/C=C/C(=O)OCC)CC4)CC[C@@H]23)C[C@@H](O)C[C@@H]1O` was tested, and the Activity [5] was “Active”, the Activity [6] was “Active” and the Activity [7] was “Active”. The Activity [2] was “inactive”, the inhibition [8] was “Active” and the inhibition [9] was “Dose-dependent effect”. The Activity [10] was “inactive”, the Activity [11] was “Active” and the Activity [12] was > 30%. For the same compound, the Activity [13] was < 80%, the Activity [14] was “Active” and the Activity [15] was < 60%.
